Consider 23 molecules from ChEMBL document CHEMBL1155078, “From phenothiazine to 3-phenyl-1,4-benzothiazine derivatives as inhibitors of the Staphylococcus aureus NorA multidrug efflux pump” (J Med Chem, 2008).

Converted amounts (≈) assume the structure as drawn. The source made the active and inactive calls. The rule behind the calls is not given here. Some results are limits rather than exact numbers.

Series [1] has as its target T1, Quinolone resistance protein NorA (Staphylococcus aureus) (UniProt P0A0J7).
T1 sequence (whole entry): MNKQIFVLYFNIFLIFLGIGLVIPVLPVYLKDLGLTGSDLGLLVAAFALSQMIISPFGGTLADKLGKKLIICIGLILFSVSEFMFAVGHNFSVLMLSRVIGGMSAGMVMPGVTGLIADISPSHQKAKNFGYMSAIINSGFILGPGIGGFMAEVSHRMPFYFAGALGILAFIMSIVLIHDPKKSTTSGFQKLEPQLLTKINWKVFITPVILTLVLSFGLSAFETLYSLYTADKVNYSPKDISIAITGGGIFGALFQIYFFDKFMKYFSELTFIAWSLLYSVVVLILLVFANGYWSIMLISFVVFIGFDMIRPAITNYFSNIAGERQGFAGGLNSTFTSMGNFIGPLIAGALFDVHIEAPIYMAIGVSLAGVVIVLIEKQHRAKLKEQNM
The series can be described thus: Inhibition of NorA overexpressing Staphylococcus aureus K2378 assessed as fold reduction of ciprofloxacin MIC at 6.25 ug/mL by microdilution technique. Put shortly:
(§1)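 Ciprofloxacin MICs were measured in duplicate by broth microdilution following CLSI guidelines. They were determined alone and with scalar dilutions of freshly prepared test compound, which was added at the fixed concentration stated in the line. The result is the fold decrease in the ciprofloxacin MIC when compound is present.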
On the technique in general: Dilution methods test growth across graded concentrations, often in twofold steps.

The subject of series [2] is Staphylococcus aureus. Description: Antibacterial activity against wild type Staphylococcus aureus ATCC 25923 by microdilution technique. Type of series: functional. Put shortly: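 MICs determined in duplicate by broth microdilution following CLSI guidelines.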
Series [3] addresses T1, Quinolone resistance protein NorA (Staphylococcus aureus). The series can be described thus: Inhibition of NorA overexpressing Staphylococcus aureus K2378 assessed as fold reduction of ciprofloxacin MIC at 12.5 ug/mL by microdilution technique. The gist of the method: as §1
Series [4] shares this target. Description: Inhibition of NorA overexpressing Staphylococcus aureus K2378 assessed as fold reduction of ciprofloxacin MIC at 25 ug/mL by microdilution technique. The gist of the method:
as §1

For series [5] the target is unchanged. Description: Inhibition of NorA in Staphylococcus aureus ATCC 25923 assessed as fold reduction of ciprofloxacin MIC at 25 ug/mL by microdilution technique. Put shortly: as §1
Series [6] shares this target. Description: Inhibition of NorA pump-mediated ethidium bromide efflux in Staphylococcus aureus K1199B at 50 uM by fluorimetric analysis. The gist of the method:
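Loss of ethidium bromide from norA-overexpressing S. aureus SA-1199B measured fluorometrically with test agent at 50 µM. Run in duplicate; read-out is the mean total efflux over a 5 min time course.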

For series [7], the system named is Staphylococcus aureus. The series can be described thus: Antibacterial activity against Staphylococcus aureus K1199B at 50 uM by microdilution technique. It counts as functional, organism-based.
The target of series [8] is T1, Quinolone resistance protein NorA (Staphylococcus aureus). Description: Inhibition of NorA deficient Staphylococcus aureus K1902 assessed as fold reduction of ciprofloxacin MIC at 25 ug/mL by microdilution technique.
Series [9] is described as follows: Lipophilicity, log P of the compound. It counts as physicochemical. As to conditions: octanol/water.
Series [10] relates to Staphylococcus aureus. Description: Antibacterial activity against norA deficient Staphylococcus aureus K2378 by microdilution technique.
In series [11] the test system is Staphylococcus aureus. Description: Antibacterial activity against norA expressing Staphylococcus aureus K1902 by microdilution technique.
In series [12] the test system is Staphylococcus aureus. Description: microbe, parasite or virus in culture. As to conditions: ATCC 25923.
Series [13] addresses T1, Quinolone resistance protein NorA (Staphylococcus aureus). The series can be described thus: Inhibition of NorA deficient Staphylococcus aureus K1902 assessed as fold reduction of ciprofloxacin MIC at 12.5 ug/mL by microdilution technique.

For the molecule `FC(F)(F)c1ccc2c(c1)N=C(c1ccccc1)CS2`, the fold change (FC) in series [1] is 4; in [3], 16; in series [4], 16; in [5], 2. In addition, the MIC with Staphylococcus aureus [2] turned out to be 32 µg/mL (≈ 109 µM). In addition, in series [6], the inhibition (in general, how much of the control response was suppressed) worked out at 8.4%. Moreover, the outcome in the series on Staphylococcus aureus [7] was inactive.
Consider `Fc1ccc(C2=Nc3ccccc3SC2)cc1`, for which the fold change (FC) in series [1] amounted to 2; in series [8], 2; in series [3], 2; in series [4] it was 16; in series [5] it was 4. Moreover, the MIC with Staphylococcus aureus [2] was found to be 64 µg/mL (≈ 263 µM). In series [6], the inhibition was determined as 0%. Moreover, in [9], the logP (as a rule, a log measure of how a compound divides between an organic and an aqueous phase) worked out at 3.2. The result in the series with Staphylococcus aureus [7] was inactive.
Turning to `Cc1ccc(C2=Nc3ccccc3SC2)cc1`, the MIC against Staphylococcus aureus [2] was 64 µg/mL (≈ 267 µM). The fold change (FC) is 8 in series [8] and 4 in [5].
In turn, `COc1ccc(C2=Nc3cc(C(F)(F)F)ccc3SC2)cc1` gave an MIC in the series with Staphylococcus aureus [2] of 64 µg/mL (≈ 198 µM). Moreover, the fold change (FC) was determined as 8 in [4] and 2 in series [5].
As for `COc1ccc(C2=Nc3ccccc3SC2)cc1`, the fold change (FC) is 2 in series [1], 4 in series [3], 16 in series [4] and more than 8 in series [5]. Also, the MIC with Staphylococcus aureus [2] was more than 512 µg/mL. In addition, the inhibition in [6] was found to be 19.5%. The molecule further registered a logP in series [9] of 3.1. The outcome in the series on Staphylococcus aureus [7] was inactive.
In the series on Staphylococcus aureus [2], `O=S1(=O)C=C(c2ccc(Cl)cc2)Nc2ccccc21` yielded an MIC of 128 µg/mL (≈ 439 µM). In addition, the fold change (FC) was 2 in [4] and 4 in series [5].
In the series with Staphylococcus aureus [2], `CN(C)CCCN1c2ccccc2Sc2ccc(Cl)cc21` [CHLORPROMAZINE] displayed an MIC of 128 µg/mL (≈ 401 µM). For the same molecule, the fold change (FC) was more than 4 in [8] and 8 in [4]. In [6], this molecule gave an inhibition of 81%. The molecule further had a logP in series [9] of 5.2.
Turning to `O=[N+]([O-])c1ccc(C2=Nc3ccccc3SC2)cc1`, the MIC against Staphylococcus aureus [2] is more than 128 µg/mL. The fold change (FC) in series [4] and in [5] was 2 throughout. In series [6], the inhibition is 19.6%. Further, the result in the series on Staphylococcus aureus [7] was inactive.
`c1ccc(C2=Nc3ccccc3SC2)cc1`: in the series with Staphylococcus aureus [2], the MIC is more than 512 µg/mL. The fold change (FC) in [5] is 8. The molecule further showed an inhibition in series [6] of 0%. In [9], the logP stood at 3. For the same molecule, in the series on Staphylococcus aureus [7], the result was inactive.
The molecule `COc1cccc(C2=Nc3ccccc3SC2)c1` returned an MIC against Staphylococcus aureus [2] of 64 µg/mL (≈ 251 µM). Besides, the fold change (FC) was 8 in [4] and 4 in series [5].
Regarding `O=C(O)c1cn(C2CC2)c2cc(N3CCNCC3)c(F)cc2c1=O` [CIPROFLOXACIN], the MIC against Staphylococcus aureus [10] was 2 µg/mL (≈ 6.04 µM); against Staphylococcus aureus [11], 0.12 µg/mL (≈ 0.362 µM); with Staphylococcus aureus [12] it was 0.5 µg/mL (≈ 1.51 µM).
Take `CSc1ccc(C2CSc3ccccc3N2)cc1` (configuration not stated): the fold change (FC) in series [1] is 8; in [3], 8; in series [4], 16; in series [5], more than 8. The molecule further came in with an MIC against Staphylococcus aureus [2] of more than 128 µg/mL. Also, the inhibition in series [6] turned out to be 28.2%. The molecule also returned a logP in series [9] of 4.5. Also, the result in the series with Staphylococcus aureus [7] was inactive.
For the molecule `O=[N+]([O-])c1ccc(C2=Nc3cc(C(F)(F)F)ccc3SC2)cc1`, the fold change (FC) in series [1] is 8; in [8] it was 2; in series [3], 16; in series [4], more than 32; in series [13] it was 2; in series [5], more than 8. In the series with Staphylococcus aureus [2], this molecule registered an MIC of 32 µg/mL (≈ 94.6 µM). In [6], the inhibition came out at 69.7%. In series [9], the logP turned out to be 3.9. The result in the series with Staphylococcus aureus [7] was inactive.
In the series with Staphylococcus aureus [2], `Clc1ccc(C2=Nc3ccccc3SC2)cc1` came in with an MIC of 64 µg/mL (≈ 246 µM). Moreover, the fold change (FC) in series [8], in series [4] and in series [5] was 4 in each case.
As to `COc1ccc(C2=Nc3ccccc3SC2)cc1OC`, the fold change (FC) turned out to be 2 in series [1]; 2 in [8]; 4 in [3]; 16 in series [4]; 4 in [5]. For the same molecule, in the series on Staphylococcus aureus [2], the MIC came to 128 µg/mL (≈ 449 µM). In series [6], this molecule displayed an inhibition of 22.8%. Moreover, the outcome with Staphylococcus aureus [7] was inactive.
For the molecule `COc1ccccc1C1=Nc2ccccc2SC1`, the MIC against Staphylococcus aureus [2] stood at 64 µg/mL (≈ 251 µM). For the same molecule, the fold change (FC) in series [4] came to 8; in [5], 4. Moreover, the inhibition in series [6] came to 0%. Also, the logP in series [9] was 2.9. In addition, the outcome in the series with Staphylococcus aureus [7] was inactive.
Regarding `COc1cc(C2=Nc3ccccc3SC2)cc(OC)c1OC`, the fold change (FC) came out at 2 in series [1], 4 in series [3], 16 in series [4] and 4 in series [5]. The MIC against Staphylococcus aureus [2] turned out to be 32 µg/mL (≈ 101 µM). Besides, the inhibition in series [6] came out at 23.6%. Further, in the series on Staphylococcus aureus [7], the outcome was inactive.
In turn, `CCCOc1ccc(C2=Nc3ccccc3SC2)cc1` had an MIC with Staphylococcus aureus [2] of 128 µg/mL (≈ 452 µM). The fold change (FC) in series [4] was 4; in series [5], more than 8. The molecule further came in with an inhibition in [6] of 84.7%. The logP in series [9] is 4. Also, the result in the series with Staphylococcus aureus [7] was inactive.
For `COc1ccc(C2CSc3ccccc3N2)cc1` (configuration not stated), the fold change (FC) in [1] is 4; in series [3], 4; in series [4], 8; in [5], 2. Besides, the MIC with Staphylococcus aureus [2] is more than 128 µg/mL. In [6], this molecule registered an inhibition of 10.4%. Further, the outcome in the series with Staphylococcus aureus [7] was inactive.
On to `CCCOc1ccc(C2=CSc3ccccc3N2C)cc1`, for which the MIC in the series on Staphylococcus aureus [2] is more than 512 µg/mL. Further, the fold change (FC) in series [4] turned out to be 4. In series [6], this molecule registered an inhibition of 0%. Also, the outcome with Staphylococcus aureus [7] was inactive.
In the series with Staphylococcus aureus [2], `COC(=O)[C@H]1[C@H]2C[C@@H]3c4[nH]c5cc(OC)ccc5c4CCN3C[C@H]2C[C@@H](OC(=O)c2cc(OC)c(OC)c(OC)c2)[C@@H]1OC` [RESERPINE] displayed an MIC of 128 µg/mL (≈ 210 µM). The fold change (FC) turned out to be 2 in series [8], 4 in [4] and 2 in series [5]. This molecule also gave a logP in series [9] of 4.
On to `O=S1(=O)C=C(c2ccccc2)Nc2ccccc21`, for which the MIC against Staphylococcus aureus [2] is 128 µg/mL (≈ 497 µM). For the same molecule, the fold change (FC) in series [4] and in series [5] was 2 in each case.
`CC(C)CCOc1ccc(C2=Nc3ccccc3SC2)cc1` yielded an MIC in the series with Staphylococcus aureus [2] of more than 128 µg/mL. The fold change (FC) in series [4] was found to be 2; in series [5], 4. Moreover, the inhibition in series [6] amounted to 16.9%. For the same molecule, the result in the series on Staphylococcus aureus [7] was inactive.
